Assay results taken from ChEMBL document CHEMBL4706538, “Novel pleuromutilin derivatives with substituted 6-methylpyrimidine: Design, synthesis and antibacterial evaluation” (2020).
Converted amounts (≈) assume the structure as drawn.

What was measured:
Assay type in all cases: functional
Details in all cases: time 18-24 hrs
Staphylococcus aureus [1] = experiment: Antibacterial activity against Staphylococcus aureus BNCC 337371 measured after 18 to 24 hrs by microtiter dilution method
Procedure, shortened: (§1)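 Compounds were taken up in 25% DMSO at 64 μg/mL and serially diluted two-fold in water (11 dilutions). Log-phase bacteria grown in MHB were diluted to 10^5-10^6 CFU/mL and mixed 1:1 with the dilutions. Plates were incubated at 37 °C for 18-24 h. MIC was the lowest concentration giving no growth by OD492, averaged over three independent experiments.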

Pasteurella multocida = experiment: Antibacterial activity against Pasteurella multocida CVCC 1659 measured after 18 to 24 hrs by microtiter dilution method; procedure, shortened: as §1
Streptococcus agalactiae = experiment: Antibacterial activity against Streptococcus agalactiae measured after 18 to 24 hrs by microtiter dilution method; procedure, shortened: as §1
[2] = tested on: Streptococcus dysgalactiae; experiment: Antibacterial activity against Streptococcus dysgalactiae measured after 18 to 24 hrs by microtiter dilution method; procedure, shortened: as §1
Escherichia coli = experiment: Antibacterial activity against Escherichia coli CICC 10389 measured after 18 to 24 hrs by microtiter dilution method; procedure, shortened: as §1
Enterococcus faecalis = experiment: Antibacterial activity against Enterococcus faecalis measured after 18 to 24 hrs by microtiter dilution method; procedure, shortened: as §1
[3] = tested on: Staphylococcus epidermidis; experiment: Antibacterial activity against Staphylococcus epidermidis ATCC 51625 measured after 18 to 24 hrs by microtiter dilution method; procedure, shortened: as §1
Staphylococcus aureus [4] = experiment: Antibacterial activity against Staphylococcus aureus ATCC 25923 measured after 18 to 24 hrs by microtiter dilution method; procedure, shortened: as §1

SMILES | MIC (Staphylococcus aureus [1]) | MIC (Pasteurella multocida) | MIC (Streptococcus agalactiae) | MIC [2] | MIC (Escherichia coli) | MIC (Enterococcus faecalis) | MIC [3] | MIC (Staphylococcus aureus [4])
C=C[C@]1(C)C[C@@H](OC(=O)CSc2nc(C)cc(N3CCN(C)CC3)n2)[C@@]2(C)[C@H](C)CC[C@]3(CCC(=O)[C@H]32)[C@@H](C)[C@@H]1O | 0.43 µM (≈ 0.251 µg/mL) | 54.8 µM (≈ 32 µg/mL) | 0.11 µM (≈ 0.0643 µg/mL) | 0.43 µM (≈ 0.251 µg/mL) | > 54.8 µM | 54.8 µM (≈ 32 µg/mL) | 0.43 µM (≈ 0.251 µg/mL) | 0.43 µM (≈ 0.251 µg/mL)
C=C[C@]1(C)C[C@@H](OC(=O)CSc2nc(C)cc(N3CCC[C@H](CO)C3)n2)[C@@]2(C)[C@H](C)CC[C@]3(CCC(=O)[C@H]32)[C@@H](C)[C@@H]1O | 0.21 µM (≈ 0.126 µg/mL) | 26.7 µM (≈ 16 µg/mL) | 0.05 µM (≈ 0.03 µg/mL) | 0.05 µM (≈ 0.03 µg/mL) | > 53.5 µM | 26.7 µM (≈ 16 µg/mL) | 0.21 µM (≈ 0.126 µg/mL) | 0.1 µM (≈ 0.06 µg/mL)
C=C[C@]1(C)C[C@@H](OC(=O)CSc2nc(C)cc(O)n2)[C@@]2(C)[C@H](C)CC[C@]3(CCC(=O)[C@H]32)[C@@H](C)[C@@H]1O | 0.25 µM (≈ 0.126 µg/mL) | 7.95 µM (≈ 4 µg/mL) | 0.12 µM (≈ 0.0603 µg/mL) | 0.12 µM (≈ 0.0603 µg/mL) | > 63.8 µM | 16 µM (≈ 8.02 µg/mL) | 0.25 µM (≈ 0.126 µg/mL) | 0.25 µM (≈ 0.126 µg/mL)
C=C[C@]1(C)C[C@@H](OC(=O)CSc2nc(C)cc(OCCN)n2)[C@@]2(C)[C@H](C)CC[C@]3(CCC(=O)[C@H]32)[C@@H](C)[C@@H]1O | 0.92 µM (≈ 0.502 µg/mL) | > 58.7 µM | 0.46 µM (≈ 0.251 µg/mL) | 0.23 µM (≈ 0.126 µg/mL) | > 58.7 µM | 58.7 µM (≈ 32 µg/mL) | 0.92 µM (≈ 0.502 µg/mL) | 0.92 µM (≈ 0.502 µg/mL)
C=C[C@]1(C)C[C@@H](OC(=O)CSc2nc(C)cc(N3CCC(O)CC3)n2)[C@@]2(C)[C@H](C)CC[C@]3(CCC(=O)[C@H]32)[C@@H](C)[C@@H]1O | 0.21 µM (≈ 0.123 µg/mL) | 27.3 µM (≈ 16 µg/mL) | 0.11 µM (≈ 0.0644 µg/mL) | 0.11 µM (≈ 0.0644 µg/mL) | > 54.7 µM | 13.7 µM (≈ 8.01 µg/mL) | 0.21 µM (≈ 0.123 µg/mL) | 0.21 µM (≈ 0.123 µg/mL)
C=C[C@]1(C)C[C@@H](OC(=O)CSc2nc(C)cc(N(CC)CC)n2)[C@@]2(C)[C@H](C)CC[C@]3(CCC(=O)[C@H]32)[C@@H](C)[C@@H]1O | 0.45 µM (≈ 0.251 µg/mL) | 57.4 µM (≈ 32 µg/mL) | 0.11 µM (≈ 0.0614 µg/mL) | 0.22 µM (≈ 0.123 µg/mL) | > 57.4 µM | 28.7 µM (≈ 16 µg/mL) | 0.45 µM (≈ 0.251 µg/mL) | 0.22 µM (≈ 0.123 µg/mL)
C=C[C@]1(C)C[C@@H](OC(=O)CSc2nc(C)cc(N(C)C)n2)[C@@]2(C)[C@H](C)CC[C@]3(CCC(=O)[C@H]32)[C@@H](C)[C@@H]1O | 0.24 µM (≈ 0.127 µg/mL) | 30.2 µM (≈ 16 µg/mL) | 0.12 µM (≈ 0.0636 µg/mL) | 0.12 µM (≈ 0.0636 µg/mL) | > 60.5 µM | 15.1 µM (≈ 8 µg/mL) | 0.24 µM (≈ 0.127 µg/mL) | 0.12 µM (≈ 0.0636 µg/mL)
C=C[C@]1(C)C[C@@H](OC(=O)CSc2nc(C)cc(N3CCC(CO)CC3)n2)[C@@]2(C)[C@H](C)CC[C@]3(CCC(=O)[C@H]32)[C@@H](C)[C@@H]1O | 0.84 µM (≈ 0.504 µg/mL) | 53.5 µM (≈ 32.1 µg/mL) | 0.84 µM (≈ 0.504 µg/mL) | 0.42 µM (≈ 0.252 µg/mL) | > 53.5 µM | 53.5 µM (≈ 32.1 µg/mL) | 0.42 µM (≈ 0.252 µg/mL) | 0.21 µM (≈ 0.126 µg/mL)
C=C[C@]1(C)C[C@@H](OC(=O)CSc2nc(C)cc(OCC)n2)[C@@]2(C)[C@H](C)CC[C@]3(CCC(=O)[C@H]32)[C@@H](C)[C@@H]1O | 0.12 µM (≈ 0.0637 µg/mL) | > 60.4 µM | 0.24 µM (≈ 0.127 µg/mL) | 0.12 µM (≈ 0.0637 µg/mL) | > 60.4 µM | 15.1 µM (≈ 8.01 µg/mL) | 0.24 µM (≈ 0.127 µg/mL) | 0.12 µM (≈ 0.0637 µg/mL)
